The results in this text go back to ChEMBL document CHEMBL4376872, “Scaffold Hopping of Natural Product Evodiamine: Discovery of a Novel Antitumor Scaffold with Excellent Potency against Colon Cancer” (J Med Chem, 2020).

The subject of one series is PC-3. The series is described as follows: Antiproliferative activity against human PC3 cells assessed as reduction in cell viability incubated for 72 hrs by CCK8 assay. Particulars: PC-3, 72 h. Format: functional, cell-based. In general terms: Tetrazolium dyes change colour on reduction, which living cells bring about.
Series [1] relates to HCT-116. Kind of series: Induction of apoptosis in human HCT116 cells at 0.04 uM incubated for 24 hrs by annexin V-FITC and propidium iodide staining based flow cytometry (reference value: 0.86 %). Format: functional.
Series [2] relates to HCT-116. Kind of series: Cell cycle arrest in human HCT116 cells assessed as accumulation in S phase at 12 nM incubated for 24 hrs by propidium iodide staining based flow cytometry (reference value: 42.31 %). Format: functional.
In series [3] the test system is HCT-116. The series is described as follows: Cell cycle arrest in human HCT116 cells assessed as accumulation in G1 phase at 36 nM incubated for 24 hrs by propidium iodide staining based flow cytometry (reference value: 45.18 %). Format: functional. (A flow cytometer gives signals particle by particle.)
Series [4] has as its system HCT-116. Kind of series: Cell cycle arrest in human HCT116 cells assessed as accumulation in G2 phase at 36 nM incubated for 24 hrs by propidium iodide staining based flow cytometry (reference value: 12.52 %). Format: functional.
Series [5] concerns HCT-116. Kind of series: Induction of apoptosis in human HCT116 cells incubated for 24 hrs by annexin V-FITC and propidium iodide staining based flow cytometry. It is filed as functional, cell-based.
Series [6] is described as follows: Toxicity in mouse xenografted with human HCT116 cells assessed as reduction in body weight at 4 mg/kg, ip bid for 21 days administration starting from 10 days after tumor cell implantation measured every 2 or 4 days till the end of the treatment period. Format: organism-based. Particulars: in vivo. In outline: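 Nude mice bearing HCT116 xenografts were given intraperitoneal doses on 21 consecutive days, with n = 6 per group including an untreated control group. Body weight was recorded to assess toxicity. Data are mean ± SEM, compared with the control group by Student's t test.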
Background: A xenograft is tissue or cells of one species grown in another, often human tumour cells in immunodeficient mice.

Series [7] in a line: Aqueous solubility of compound at pH 7.4. It is filed as physicochemical.
For series [8], the target named is Poly [ADP-ribose] polymerase 1 (Homo sapiens) (UniProt P09874). Kind of series: Inhibition of PARP1 (unknown origin) using biotin-NAD+, NAD+ and sIDNA as substrate at 5 uM incubated for 1 hr by ELISA relative to control.
Series [9] concerns the target Poly [ADP-ribose] polymerase 2 (Homo sapiens) (UniProt Q9UGN5). Kind of series: Inhibition of PARP2 (unknown origin) using biotin-NAD+, NAD+ and sIDNA as substrate at 5 uM incubated for 1 hr by ELISA relative to control.
Series [10] has as its target DNMT3A2/3L complex (Homo sapiens) (UniProt Q9Y6K1+Q9UJW3). The series is described as follows: Inhibition of DNMT3a/3L (unknown origin) using poly(dIdC) as substrate at 5 uM incubated for 3 hrs in presence of 20 uM SAM by fluorescence analysis. Format: protein-complex assay.
The target in series [11] is N-lysine methyltransferase KMT5A (Homo sapiens) (UniProt Q9NQR1). The series is described as follows: Inhibition of SET8 (unknown origin) using plate-coated histone as substrate at 5 uM incubated for 90 mins in presence of 10 uM SAM by AlphaScreen assay relative to control.
For series [12], the target named is Serine/threonine-protein kinase PLK1 (Homo sapiens) (UniProt P53350). Kind of series: Inhibition of PLK1 (unknown origin) using PLK1 peptide as substrate at 5 uM incubated for 40 mins in presence of 10 uM ATP by kiase-Glo luminescence assay relative to control.
For series [13], the target named is Lysine-specific demethylase 4A (Homo sapiens) (UniProt O75164). Kind of series: Inhibition of JMJD2A (unknown origin) using biotinylated histone H3 peptide as substrate at 5 uM incubated for 60 mins by AlphaScreen assay relative to control.
The target in series [14] is 3',5'-cyclic-AMP phosphodiesterase 4A (Homo sapiens) (UniProt P27815). The series is described as follows: Inhibition of PDE4A4 (unknown origin) using FAM-cAMP as substrate at 5 uM incubated for 1 hr by fluorescence polarization assay relative to control.
Series [15] deals with T1, DNA topoisomerase 1 (Escherichia coli (strain K12)) (UniProt P06612).
T1 sequence (whole entry): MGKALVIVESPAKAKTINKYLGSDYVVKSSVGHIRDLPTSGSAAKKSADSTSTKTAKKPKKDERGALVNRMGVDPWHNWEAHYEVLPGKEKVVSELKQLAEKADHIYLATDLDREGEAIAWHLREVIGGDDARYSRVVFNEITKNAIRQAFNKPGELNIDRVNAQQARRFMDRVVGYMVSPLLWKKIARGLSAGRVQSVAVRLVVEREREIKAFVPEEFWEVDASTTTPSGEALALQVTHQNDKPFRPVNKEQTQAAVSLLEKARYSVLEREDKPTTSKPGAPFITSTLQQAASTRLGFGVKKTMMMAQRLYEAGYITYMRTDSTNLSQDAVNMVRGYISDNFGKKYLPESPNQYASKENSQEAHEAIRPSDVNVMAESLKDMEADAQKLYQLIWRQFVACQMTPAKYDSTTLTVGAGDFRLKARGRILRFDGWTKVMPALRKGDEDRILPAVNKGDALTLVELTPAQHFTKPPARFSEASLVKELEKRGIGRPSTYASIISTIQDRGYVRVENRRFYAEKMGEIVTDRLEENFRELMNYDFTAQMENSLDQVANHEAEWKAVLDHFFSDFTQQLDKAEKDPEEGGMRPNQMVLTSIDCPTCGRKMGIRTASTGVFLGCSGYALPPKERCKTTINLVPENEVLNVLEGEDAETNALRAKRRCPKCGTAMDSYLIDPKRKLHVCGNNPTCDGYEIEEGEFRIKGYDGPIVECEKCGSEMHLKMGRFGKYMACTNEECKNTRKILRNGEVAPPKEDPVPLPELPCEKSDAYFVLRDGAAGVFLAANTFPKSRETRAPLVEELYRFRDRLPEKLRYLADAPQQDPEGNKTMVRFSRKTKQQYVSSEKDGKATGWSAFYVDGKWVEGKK
Kind of series: Poison activity at Escherichia coli Top1 assessed as increase in […] band intensity at 12.5 to 100 uM using supercoiled pUC19 plasmid DNA as substrate incubated for 30 mins by agarose gel electrophoresis analysis. In a few lines: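 Supercoiled pUC19 plasmid DNA was incubated with Top1 plus compound at 100, 50, 25 and 12.5 μM. Controls were DNA alone, DNA + Top1, and DNA + Top1 + CPT (100 μM). Products were resolved as gel lanes.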

Values after ≈ are worked out from the molar mass of the structure shown. Active and inactive are the calls of the source. No cut-off for these calls is given here.

Chain of Poly [ADP-ribose] polymerase 1 (Homo sapiens) (P09874 whole entry): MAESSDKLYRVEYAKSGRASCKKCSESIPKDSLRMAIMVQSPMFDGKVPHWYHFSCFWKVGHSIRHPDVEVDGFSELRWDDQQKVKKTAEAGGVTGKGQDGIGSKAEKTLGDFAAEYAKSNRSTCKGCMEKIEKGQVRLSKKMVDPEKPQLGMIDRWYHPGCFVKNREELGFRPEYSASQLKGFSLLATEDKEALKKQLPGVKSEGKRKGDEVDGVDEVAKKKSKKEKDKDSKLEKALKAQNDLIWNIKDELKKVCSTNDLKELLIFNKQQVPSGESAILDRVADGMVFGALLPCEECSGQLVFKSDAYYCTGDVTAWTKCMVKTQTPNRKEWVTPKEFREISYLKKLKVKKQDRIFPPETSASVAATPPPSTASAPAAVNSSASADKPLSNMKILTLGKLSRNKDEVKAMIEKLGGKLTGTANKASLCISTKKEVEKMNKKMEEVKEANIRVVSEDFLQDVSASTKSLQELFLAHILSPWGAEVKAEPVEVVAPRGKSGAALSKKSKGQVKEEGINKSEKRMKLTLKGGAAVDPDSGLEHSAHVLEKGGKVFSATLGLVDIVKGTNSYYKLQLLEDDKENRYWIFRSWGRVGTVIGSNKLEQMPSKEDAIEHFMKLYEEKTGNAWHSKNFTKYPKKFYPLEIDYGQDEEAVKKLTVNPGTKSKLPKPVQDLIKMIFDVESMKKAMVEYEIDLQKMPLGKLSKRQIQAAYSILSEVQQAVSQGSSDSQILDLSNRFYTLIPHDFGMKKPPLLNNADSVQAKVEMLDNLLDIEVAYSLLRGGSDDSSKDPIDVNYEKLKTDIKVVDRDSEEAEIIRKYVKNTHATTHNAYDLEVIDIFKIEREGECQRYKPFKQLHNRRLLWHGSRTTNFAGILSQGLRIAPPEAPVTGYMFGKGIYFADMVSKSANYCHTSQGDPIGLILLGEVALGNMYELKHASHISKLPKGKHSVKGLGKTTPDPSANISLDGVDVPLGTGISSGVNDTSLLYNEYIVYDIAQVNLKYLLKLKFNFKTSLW
Chain of 3',5'-cyclic-AMP phosphodiesterase 4A (Homo sapiens) (P27815 whole entry): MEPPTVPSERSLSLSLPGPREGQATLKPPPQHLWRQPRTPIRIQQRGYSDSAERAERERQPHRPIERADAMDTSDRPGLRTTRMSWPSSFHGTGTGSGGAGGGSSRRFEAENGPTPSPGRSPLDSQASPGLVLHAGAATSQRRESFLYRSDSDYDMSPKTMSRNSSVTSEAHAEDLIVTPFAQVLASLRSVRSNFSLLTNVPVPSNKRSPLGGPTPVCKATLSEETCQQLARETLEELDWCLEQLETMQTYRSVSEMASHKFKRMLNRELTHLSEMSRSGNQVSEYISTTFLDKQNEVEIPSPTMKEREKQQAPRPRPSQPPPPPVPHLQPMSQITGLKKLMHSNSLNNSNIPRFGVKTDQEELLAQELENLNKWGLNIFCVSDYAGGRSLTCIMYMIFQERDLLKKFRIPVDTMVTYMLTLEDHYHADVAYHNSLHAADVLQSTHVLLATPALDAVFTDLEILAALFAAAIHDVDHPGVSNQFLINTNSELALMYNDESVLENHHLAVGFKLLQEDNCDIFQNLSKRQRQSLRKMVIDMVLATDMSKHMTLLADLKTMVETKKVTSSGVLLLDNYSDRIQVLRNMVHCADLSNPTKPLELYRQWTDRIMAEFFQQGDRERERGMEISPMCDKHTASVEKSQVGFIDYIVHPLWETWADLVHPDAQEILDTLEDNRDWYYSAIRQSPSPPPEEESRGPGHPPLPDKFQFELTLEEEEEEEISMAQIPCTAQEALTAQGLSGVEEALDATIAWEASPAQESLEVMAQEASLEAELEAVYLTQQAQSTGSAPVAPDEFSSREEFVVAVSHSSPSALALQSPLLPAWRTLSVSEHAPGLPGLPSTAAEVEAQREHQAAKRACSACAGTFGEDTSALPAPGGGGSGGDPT
Chain of Lysine-specific demethylase 4A (Homo sapiens) (O75164 whole entry): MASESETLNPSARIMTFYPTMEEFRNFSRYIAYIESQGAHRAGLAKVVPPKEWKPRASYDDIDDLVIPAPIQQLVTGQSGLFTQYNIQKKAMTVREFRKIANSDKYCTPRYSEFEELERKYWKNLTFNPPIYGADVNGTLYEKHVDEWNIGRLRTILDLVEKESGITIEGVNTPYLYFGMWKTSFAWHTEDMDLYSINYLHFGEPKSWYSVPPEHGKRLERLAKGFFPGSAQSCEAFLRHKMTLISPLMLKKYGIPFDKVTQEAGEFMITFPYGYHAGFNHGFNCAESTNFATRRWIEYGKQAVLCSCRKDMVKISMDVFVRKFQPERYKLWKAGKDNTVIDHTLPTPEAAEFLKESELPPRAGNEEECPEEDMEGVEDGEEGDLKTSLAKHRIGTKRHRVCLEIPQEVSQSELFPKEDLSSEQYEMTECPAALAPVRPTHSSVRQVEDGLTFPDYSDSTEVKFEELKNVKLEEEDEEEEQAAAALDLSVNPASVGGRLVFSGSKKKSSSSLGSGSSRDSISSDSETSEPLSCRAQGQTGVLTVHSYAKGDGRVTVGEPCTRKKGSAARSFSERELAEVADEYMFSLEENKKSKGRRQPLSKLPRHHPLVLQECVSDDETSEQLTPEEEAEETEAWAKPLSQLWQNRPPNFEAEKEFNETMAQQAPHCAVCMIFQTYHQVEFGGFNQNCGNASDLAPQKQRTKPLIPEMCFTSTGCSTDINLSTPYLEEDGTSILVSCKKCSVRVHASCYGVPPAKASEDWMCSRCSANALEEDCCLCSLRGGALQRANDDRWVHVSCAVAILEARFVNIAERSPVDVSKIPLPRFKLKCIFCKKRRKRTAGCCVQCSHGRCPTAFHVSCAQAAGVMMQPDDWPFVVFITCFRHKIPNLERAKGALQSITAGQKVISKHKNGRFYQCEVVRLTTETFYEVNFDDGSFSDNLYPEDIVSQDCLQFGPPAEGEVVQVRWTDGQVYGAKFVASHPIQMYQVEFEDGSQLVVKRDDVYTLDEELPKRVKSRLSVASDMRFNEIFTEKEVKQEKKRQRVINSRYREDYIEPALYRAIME
Chain of N-lysine methyltransferase KMT5A (Homo sapiens) (Q9NQR1 whole entry): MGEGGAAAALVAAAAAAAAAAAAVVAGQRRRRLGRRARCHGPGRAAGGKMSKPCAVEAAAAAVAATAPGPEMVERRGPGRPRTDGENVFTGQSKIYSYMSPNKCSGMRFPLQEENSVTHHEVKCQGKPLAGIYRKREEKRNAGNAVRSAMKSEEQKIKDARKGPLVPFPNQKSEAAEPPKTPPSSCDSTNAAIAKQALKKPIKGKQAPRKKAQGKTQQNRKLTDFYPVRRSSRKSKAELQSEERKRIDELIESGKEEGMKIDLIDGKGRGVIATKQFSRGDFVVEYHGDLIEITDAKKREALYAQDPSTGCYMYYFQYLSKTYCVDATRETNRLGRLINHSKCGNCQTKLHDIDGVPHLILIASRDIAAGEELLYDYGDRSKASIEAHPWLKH
Chain of DNMT3A2/3L complex (Homo sapiens) (Q9UJW3 whole entry, looked up): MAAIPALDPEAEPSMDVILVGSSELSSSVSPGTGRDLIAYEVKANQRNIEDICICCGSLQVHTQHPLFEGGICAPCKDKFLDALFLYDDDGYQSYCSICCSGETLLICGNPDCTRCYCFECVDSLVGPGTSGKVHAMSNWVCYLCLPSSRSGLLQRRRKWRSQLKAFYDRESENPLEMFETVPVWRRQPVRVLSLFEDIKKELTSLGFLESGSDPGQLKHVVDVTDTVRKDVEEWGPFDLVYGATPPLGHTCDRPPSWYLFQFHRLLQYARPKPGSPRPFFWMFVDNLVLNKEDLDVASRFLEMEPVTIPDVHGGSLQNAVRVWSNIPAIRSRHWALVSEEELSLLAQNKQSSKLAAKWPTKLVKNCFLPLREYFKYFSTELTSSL
Chain of DNMT3A2/3L complex (Homo sapiens) (Q9Y6K1 whole entry, looked up): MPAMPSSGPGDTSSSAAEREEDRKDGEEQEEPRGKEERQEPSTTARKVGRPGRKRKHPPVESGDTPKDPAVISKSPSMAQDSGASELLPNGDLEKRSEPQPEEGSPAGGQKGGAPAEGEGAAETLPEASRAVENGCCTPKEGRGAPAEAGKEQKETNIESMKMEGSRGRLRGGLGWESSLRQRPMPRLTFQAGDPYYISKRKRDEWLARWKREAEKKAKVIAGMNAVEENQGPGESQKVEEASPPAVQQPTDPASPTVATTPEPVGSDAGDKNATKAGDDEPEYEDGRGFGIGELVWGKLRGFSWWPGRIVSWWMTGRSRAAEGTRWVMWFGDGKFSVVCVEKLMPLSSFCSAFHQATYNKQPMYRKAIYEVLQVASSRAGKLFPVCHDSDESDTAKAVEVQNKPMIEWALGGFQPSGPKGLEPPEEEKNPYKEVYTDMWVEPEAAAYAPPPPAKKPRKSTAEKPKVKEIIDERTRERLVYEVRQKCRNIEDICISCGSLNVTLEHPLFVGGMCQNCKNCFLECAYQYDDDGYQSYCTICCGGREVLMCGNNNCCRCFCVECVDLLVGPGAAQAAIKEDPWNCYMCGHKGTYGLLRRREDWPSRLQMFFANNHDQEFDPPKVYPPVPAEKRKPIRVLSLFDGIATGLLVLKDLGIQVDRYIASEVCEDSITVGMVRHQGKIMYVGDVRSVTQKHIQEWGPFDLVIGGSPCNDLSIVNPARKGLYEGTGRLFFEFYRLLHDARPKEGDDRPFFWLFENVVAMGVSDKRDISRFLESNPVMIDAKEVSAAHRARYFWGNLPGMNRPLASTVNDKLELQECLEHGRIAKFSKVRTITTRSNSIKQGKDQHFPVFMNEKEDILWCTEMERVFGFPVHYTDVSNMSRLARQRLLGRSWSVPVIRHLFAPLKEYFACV

Turning to `COc1ccc2c(c1)cc1n2CCN2C(=O)c3cc(F)ccc3N(C)C12` (stereo unspecified), the IC50 (in general, the concentration at which inhibition is half-maximal) in the series on PC-3 was determined as 0.3 µM. The Activity in the series with HCT-116 [1] is 32.52%; with HCT-116 [2] it was 40.44%; in the series on HCT-116 [3] it was 1.02%; in the series with HCT-116 [4], 84.13%; with HCT-116 [5] it was “Dose-dependent effect”; in [6], “Non-Toxic”. Also, the concentration in solution in series [7] (solubility) came to 1.5 µg/mL (≈ 4.27 µM). The inhibition in series [8], in series [9], in [10], in series [11], in series [12] and in series [13] was less than 20% in each case. The inhibition – broadly, the change of the read-out against control, counted positive when it falls – in series [14] was less than 20%. Moreover, in series [15], the outcome was Active.
